{"source": "ChEMBL document CHEMBL2331121", "about": "“Design, synthesis, and pharmacological characterization of N- and O-substituted 5,6,7,8-tetrahydro-4H-isoxazolo[4,5-d]azepin-3-ol analogues: novel 5-HT(2A)/5-HT(2C) receptor agonists with pro-cognitive properties” (J Med Chem, 2013)", "key": {"[1]": {"target": "T1, 5-hydroxytryptamine receptor 2C (Homo sapiens) (UniProt P28335)", "T1 sequence (whole entry)": "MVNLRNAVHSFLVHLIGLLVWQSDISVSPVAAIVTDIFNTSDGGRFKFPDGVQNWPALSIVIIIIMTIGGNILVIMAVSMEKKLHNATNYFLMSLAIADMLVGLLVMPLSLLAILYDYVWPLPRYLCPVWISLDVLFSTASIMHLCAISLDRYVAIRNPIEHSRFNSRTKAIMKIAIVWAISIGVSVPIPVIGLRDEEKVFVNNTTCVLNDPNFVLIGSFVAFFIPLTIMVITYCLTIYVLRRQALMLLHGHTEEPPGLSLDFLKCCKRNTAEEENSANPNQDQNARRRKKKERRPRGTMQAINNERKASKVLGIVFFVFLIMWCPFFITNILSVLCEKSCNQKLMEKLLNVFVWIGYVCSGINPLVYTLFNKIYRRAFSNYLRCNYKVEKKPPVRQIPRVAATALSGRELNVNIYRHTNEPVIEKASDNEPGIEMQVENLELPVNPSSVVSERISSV", "test": "Agonist activity at human 5HT2C receptor expressed in HEK293 cells assessed as induction of intracellular calcium release by fluorescence assay relative to 5HT", "assay_type": "functional, cell-based", "summary_of_the_method": "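Stable polyclonal 5-HT2A or 5-HT2C HEK293 cells seeded on poly-D-lysine plates (6 × 10⁴ cells/well). Next day loaded with Fluo-4/AM for 1 h at 37 °C in HBSS/20 mM HEPES/1 mM CaCl₂/1 mM MgCl₂/2.5 mM probenecid, pH 7.4. Fluorescence (485 ex/525 em) recorded before and up to 90 s after agonist. Response relative to 5-HT on the same plate. Duplicate, at least three times.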"}, "[2]": {"target": "T2, 5-hydroxytryptamine receptor 2C (Homo sapiens, UniProt P28335)", "T2 sequence (P28335 whole entry)": "T1 sequence (whole entry)", "test": "Displacement of [3H]mesulergine from human 5HT2C receptor expressed in tsA201 cell membranes after 1 hr by scintillation counting analysis"}, "[3]": {"system": "Mus musculus", "test": "Procognitive effect in C57Bl/6J mouse assessed as distance traveled in the familiar arm at 0.43 mg/kg, po administered 30 mins prior to acquisition trial measured after 24 hrs by Y-maze test (Rvb =31.5 +/- 2.9%)", "assay_type": "functional", "summary_of_the_method": "(§1)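 Male C57Bl/6J mice aged 8 weeks, two-trial place recognition Y-maze. 3 min acquisition with two arms open; 24 h ITI; 3 min retention with all three arms open. Drug given po 30 min before acquisition, vehicle 10% HP-βCD. SB242084 2.1 mg/kg co-administered where stated; doses as free base. Readouts are % distance, arm entries and time in each arm. Familiar arms pooled; one-way ANOVA.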"}, "[4]": {"target": "T3, 5-hydroxytryptamine receptor 2C (Rattus norvegicus) (UniProt P08909)", "T3 sequence (whole entry)": "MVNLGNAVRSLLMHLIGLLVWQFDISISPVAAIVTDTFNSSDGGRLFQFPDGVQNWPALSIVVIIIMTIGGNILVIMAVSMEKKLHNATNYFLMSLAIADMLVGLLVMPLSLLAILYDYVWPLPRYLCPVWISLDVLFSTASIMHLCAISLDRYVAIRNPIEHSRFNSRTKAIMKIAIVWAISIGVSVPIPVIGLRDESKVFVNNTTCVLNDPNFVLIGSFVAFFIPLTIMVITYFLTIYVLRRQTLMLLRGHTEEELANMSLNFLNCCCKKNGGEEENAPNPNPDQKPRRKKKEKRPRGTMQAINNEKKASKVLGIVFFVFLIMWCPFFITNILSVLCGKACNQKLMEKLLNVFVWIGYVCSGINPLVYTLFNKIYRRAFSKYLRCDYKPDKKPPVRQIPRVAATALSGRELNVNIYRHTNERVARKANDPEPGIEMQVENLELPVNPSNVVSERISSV", "test": "Displacement of [125I]-N-(p-I-Bn)-THAZ from 5HT2C receptor in Sprague-Dawley rat cortical membrane at 100 uM after 40 mins by autoradiography"}, "[5]": {"system": "Mus musculus", "test": "Procognitive effect in C57Bl/6J mouse assessed as time spent in novel arm at 0.43 mg/kg, po administered 30 mins prior to acquisition trial measured after 24 hrs by Y-maze test", "assay_type": "functional", "summary_of_the_method": "as §1"}, "[6]": {"target": "T4, 5-hydroxytryptamine receptor 2A (Homo sapiens, UniProt P28223)", "T4 sequence (P28223 whole entry)": "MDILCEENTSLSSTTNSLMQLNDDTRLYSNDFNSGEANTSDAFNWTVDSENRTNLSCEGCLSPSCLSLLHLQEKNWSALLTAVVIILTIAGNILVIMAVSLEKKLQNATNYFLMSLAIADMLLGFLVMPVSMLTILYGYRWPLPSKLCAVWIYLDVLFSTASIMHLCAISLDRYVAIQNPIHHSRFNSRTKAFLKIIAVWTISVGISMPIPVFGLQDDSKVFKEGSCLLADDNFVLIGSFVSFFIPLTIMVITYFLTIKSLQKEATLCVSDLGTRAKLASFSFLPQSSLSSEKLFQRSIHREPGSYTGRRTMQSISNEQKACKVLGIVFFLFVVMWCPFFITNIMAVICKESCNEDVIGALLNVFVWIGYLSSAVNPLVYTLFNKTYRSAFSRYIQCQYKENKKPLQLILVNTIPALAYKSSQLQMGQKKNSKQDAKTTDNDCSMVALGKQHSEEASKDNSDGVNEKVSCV", "test": "Ratio of EC50 for human 5HT2A receptor by calcium fiux-based fluorescence assay to EC50 for 5HT2A by IP1 accumulation-based TR-FRET assay", "assay_type": "functional"}, "[7]": {"system": "Mus musculus", "test": "Procognitive effect in C57Bl/6J mouse assessed as distance traveled in the familiar arm at 0.43 mg/kg, po administered 30 mins prior to acquisition trial measured after 24 hrs in presence of SB242084 (reference value: 31.5 +/- 2.9%)", "assay_type": "functional", "summary_of_the_method": "as §1"}, "[8]": {"target": "T4, 5-hydroxytryptamine receptor 2A", "test": "Agonist activity at human 5HT2A receptor expressed in HEK293 cells assessed as accumulation of IP1 incubated for 1 hr at 37 degC followed by 15 mins at RT by TR-FRET assay relative to 5HT", "assay_type": "functional, cell-based", "summary_of_the_method": "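Polyclonal HEK293 lines stably expressing human 5-HT2A (variant 1) or 5-HT2C (INI isoform), detached and suspended at 1 × 10⁷ cells/mL in HBSS with 20 mM HEPES, 1 mM CaCl₂, 1 mM MgCl₂, pH 7.4. Ligands in buffer with 40 mM LiCl. Incubated 1 h at 37 °C, then 15 min RT. IP1 read by HTRF 665/615 ratio. Triplicate, at least four times.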"}, "[9]": {"target": "T3, 5-hydroxytryptamine receptor 2C (Rattus norvegicus)", "test": "Displacement of [125I]-N-(p-I-Bn)-THAZ from 5HT2C receptor in Sprague-Dawley rat midbrain membrane at 100 uM after 40 mins by autoradiography", "assay_type": "tissue-based"}, "[10]": {"target": "T3, 5-hydroxytryptamine receptor 2C (Rattus norvegicus)", "test": "Displacement of [125I]-N-(p-I-Bn)-THAZ from 5HT2C receptor in rat hippocampal membrane after 1 hr by scintillation counting analysis", "assay_type": "cell membranes", "details": "Hippocampus"}, "[11]": {"target": "T3, 5-hydroxytryptamine receptor 2C (Rattus norvegicus)", "test": "Displacement of [125I]-N-(p-I-Bn)-THAZ from 5HT2C receptor in rat cerebellum membrane after 1 hr by scintillation counting analysis", "assay_type": "cell membranes"}, "[12]": {"system": "Mus musculus", "test": "Procognitive effect in C57Bl/6J mouse assessed as distance traveled in the novel arm at 0.43 mg/kg, po administered 30 mins prior to acquisition trial measured after 24 hrs in presence of SB242084 (reference value: 37 +/-5.8%)", "assay_type": "functional", "summary_of_the_method": "as §1"}, "[13]": {"target": "T2, 5-hydroxytryptamine receptor 2C", "test": "Agonist activity at human 5HT2C receptor expressed in HEK293 cells assessed as accumulation of IP1 incubated for 1 hr at 37 degC followed by 15 mins at RT by TR-FRET assay", "assay_type": "functional, cell-based"}, "[14]": {"target": "T3, 5-hydroxytryptamine receptor 2C (Rattus norvegicus)", "test": "Displacement of [125I]-N-(p-I-Bn)-THAZ from 5HT2C receptor in rat cerebral cortex membrane after 1 hr by scintillation counting analysis", "assay_type": "cell membranes"}, "[15]": {"system": "Mus musculus", "test": "Procognitive effect in C57BI/6J mouse assessed as time spent in familiar arm at 0.43 mg/kg, po administered 30 mins prior to acquisition trial measured after 24 hrs in presence of SB242084", "assay_type": "functional", "summary_of_the_method": "as §1"}, "[16]": {"target": "T4, 5-hydroxytryptamine receptor 2A", "test": "Agonist activity at human 5HT2A receptor expressed in HEK293 cells assessed as accumulation of IP1 incubated for 1 hr at 37 degC followed by 15 mins at RT by TR-FRET assay", "assay_type": "functional, cell-based"}}, "note": "The source made the active and inactive calls. No cut-off for these calls is given here."}
{"molecule": "O=c1c2c(on1Cc1ccccc1)CCNCC2", "values": [{"measurement": "Emax", "setting": "[1]", "result": 90, "unit": "%"}, {"measurement": "Ki", "setting": "[2]", "result": 2.3, "unit": "µM"}, {"measurement": "Activity", "setting": "[3]", "result": 29.8, "unit": "%"}, {"measurement": "Activity", "setting": "[4]", "result": "Active"}, {"measurement": "Activity", "setting": "[5]", "result": 38.8, "unit": "%"}, {"measurement": "Ratio EC50", "setting": "[6]", "result": 2}, {"measurement": "Activity", "setting": "[7]", "result": 32.6, "unit": "%"}, {"measurement": "Emax", "setting": "[8]", "result": 95, "unit": "%"}, {"measurement": "Activity", "setting": "[9]", "result": "Active"}, {"measurement": "Activity", "setting": "[10]", "result": "inactive"}, {"measurement": "Activity", "setting": "[11]", "result": "inactive"}, {"measurement": "Activity", "setting": "[12]", "result": 34.7, "unit": "%"}, {"measurement": "EC50", "setting": "[13]", "result": 1.7, "unit": "µM"}, {"measurement": "Activity", "setting": "[14]", "result": "Dose-dependent effect"}, {"measurement": "Activity", "setting": "[15]", "result": 31.7, "unit": "%"}, {"measurement": "EC50", "setting": "[16]", "result": 2.4, "unit": "µM"}]}
